Test results as given in ChEMBL document CHEMBL2021854, “2-Aminopyrimidine based 4-aminoquinoline anti-plasmodial agents. Synthesis, biological activity, structure-activity relationship and mode of action studies” (Eur J Med Chem, 2012).

What was measured:
[1] = Inhibition of beta-hematin formation assessed as Ferriprotoporphyrin IX biomineralisation after 24 hrs; assay type: functional
Outline: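 Hemin (0.5 mg/ml in DMSO) was mixed with 0.5 M sodium acetate pH 4.4 and compound, then incubated for 24 h at 37 °C. The pellet was washed with DMSO to remove unreacted hemin and dissolved in 0.1 N NaOH, with A405 read. Percent inhibition was taken versus solvent control, and IC50 by curve fitting.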

[2] = test system: Vesicular stomatitis virus; assay: Antiviral activity against Vesicular stomatitis virus infected in HeLa cells assessed as inhibition of virus-induced cytopathogenicity after 4 days; assay type: functional, organism-based; details: 96 h
Outline: (§1)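 Confluent HEL or HeLa monolayers infected with 100 CCID50 of virus in the presence of varying compound concentrations.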

Human respirovirus 3 = assay: Antiviral activity against Parainfluenza-3 virus infected in african green monkey Vero cells assessed as inhibition of virus-induced cytopathogenicity after 4 days; assay type: functional, organism-based; details: Human respirovirus 3, Vero, 96 h
Outline: (§2)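 Confluent HEL, Vero or HeLa monolayers were inoculated with 100 CCID50 of virus in the presence of varying concentrations of compound. Cytopathicity was scored when it reached completion in untreated, virus-infected control cultures.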

Plasmodium falciparum [3] = assay: Ratio of chloroquine IC50 to compound IC50 for chloroquine-sensitive Plasmodium falciparum 3D7; assay type: functional
Human alphaherpesvirus 3 = assay: Antiviral activity against […] expressing thymidine kinase infected in HEL cells assessed as reduction of virus plaque formation after 4 days; assay type: functional, cell-based; details: Human alphaherpesvirus 3, strain Oka vaccine, 96 h
Nucleic Acid [4] = assay: Binding affinity to Escherichia coli pUC18 DNA by spectrofluorometric analysis; assay type: nucleic-acid assay
Outline: (§3)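 Steady-state fluorescence titration at ambient temperature: compound held at 30 μM while DNA was varied (0.3–70 μM), working solutions diluted in methanol. Excitation 320 nm, emission 380 nm, slit 5 nm. Log K was calculated from quenching of the 380 nm emission.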

Nucleic Acid [5] = assay: Binding affinity to calf thymus DNA after 5 mins by spectrofluorometric analysis; assay type: nucleic-acid assay; details: Bos taurus; outline: as §3
HeLa = assay: Cytotoxicity against human HeLa cells assessed as cell viability by colorimetric formazan-based MTS assay
Human alphaherpesvirus 2 = assay: Antiviral activity against HSV2 G infected in HEL cells assessed as inhibition of virus-induced cytopathogenicity after 4 days; assay type: functional, organism-based; details: Human alphaherpesvirus 2, strain G, 96 h; outline: as §2
Influenza A virus [6] = assay: Antiviral activity against Influenza A virus H3N2 infected in MDCK cells assessed as reduction visual scoring of virus-induced cytopathogenicity after 4 days; assay type: functional, organism-based; details: 96 h
Outline: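 MDCK monolayers infected with 100 CCID50 of influenza A (H1N1 or H3N2) or influenza B, with varying compound concentrations. Cytopathicity read when untreated infected controls reached complete CPE.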

Plasmodium falciparum [7] = assay: Ratio of chloroquine IC50 to compound IC50 for chloroquine-sensitive Plasmodium falciparum K1; assay type: functional
Influenza A virus [8] = assay: Antiviral activity against Influenza A virus H3N2 infected in MDCK cells assessed as inhibition of virus-induced cytopathogenicity after 4 days by colorimetric formazan-based MTS assay; assay type: functional, organism-based; details: 96 h
[9] = test system: Human immunodeficiency virus 2; assay: Antiviral activity against HIV2 infected in human CEM cells assessed as inhibition of virus-induced cytopathic effect after 4 days; assay type: functional, organism-based; details: Human immunodeficiency virus 2, CCRF-CEM, 96 h
Outline: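 CEM T-lymphocytes (~3 × 10^5 cells/ml) were infected with HIV-1 IIIB or HIV-2 ROD at ~100 CCID50, then immediately plated with a range of compound concentrations. Giant cell formation was scored microscopically after 4 days at 37 °C. Cytostatic activity was tested in parallel in uninfected CEM cells.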

Punta Toro virus = assay: Antiviral activity against Punta Toro virus infected in african green monkey Vero cells assessed as inhibition of virus-induced cytopathogenicity after 4 days; assay type: functional, organism-based; details: 96 h; outline: as §2
[10] = test system: Vesicular stomatitis virus; assay: Antiviral activity against Vesicular stomatitis virus infected in HEL cells assessed as inhibition of virus-induced cytopathogenicity after 4 days; assay type: functional, organism-based; details: 96 h; outline: as §1
[11] = Inhibition of beta-hematin formation assessed as Ferriprotoporphyrin IX biomineralisation at 1 mg/ml after 24 hrs; assay type: functional
Outline: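 Hemin chloride (0.5 mg/ml in DMSO) mixed with 0.5 M sodium acetate buffer pH 4.4 and drug or solvent control, incubated 37 °C for 24 h. Pellet washed with DMSO to remove unreacted hemin, dissolved in 0.1 N NaOH, absorbance read at 405 nm; percent inhibition relative to control. Highest concentration tested 1 mg/ml.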

Structure (SMILES) | IC50 [1] | inhibition [1] | EC50 [2] | EC50 (Human respirovirus 3) | Ratio IC50 (Plasmodium falciparum [3]) | EC50 (Human alphaherpesvirus 3) | log Ks (Nucleic Acid [4]) | log Ks (Nucleic Acid [5]) | CC50 (HeLa) | EC50 (Human alphaherpesvirus 2) | EC50 (Influenza A virus [6]) | Ratio IC50 (Plasmodium falciparum [7]) | EC50 (Influenza A virus [8]) | EC50 [9] | EC50 (Punta Toro virus) | EC50 [10] | inhibition [11]
Cc1nc(NCCCCNc2ccnc3cc(Cl)ccc23)nc(-c2ccccc2[N+](=O)[O-])c1C(=O)OC(C)C | 2 µM | Dose-dependent effect | > 20 µM | > 20 µM | 56 | 4 µM | 5.27 | 3.39 | 4.4 µM | > 4 µM | > 0.8 µM | 56 | > 0.8 µM | > 2 µM | > 20 µM | > 4 µM | 100%
CCOC(=O)c1c(C)nc(NCCCCNc2ccnc3cc(Cl)ccc23)nc1-c1ccccc1 |  |  | > 100 µM | > 100 µM |  | 4 µM |  | 4.67 | 1.84 µM | > 100 µM | > 0.16 µM |  | > 0.16 µM | > 2 µM | > 100 µM | > 100 µM | 100%
